Residue numbers refer to the chain shown, from its start. pEC50, pKd: −log10 of the molar value. Where only a bound is given, the exact number is not on record here.

Assay [1] deals with T1, Retinoic acid receptor beta (Homo sapiens, UniProt P10826).
T1 sequence (P10826 whole entry): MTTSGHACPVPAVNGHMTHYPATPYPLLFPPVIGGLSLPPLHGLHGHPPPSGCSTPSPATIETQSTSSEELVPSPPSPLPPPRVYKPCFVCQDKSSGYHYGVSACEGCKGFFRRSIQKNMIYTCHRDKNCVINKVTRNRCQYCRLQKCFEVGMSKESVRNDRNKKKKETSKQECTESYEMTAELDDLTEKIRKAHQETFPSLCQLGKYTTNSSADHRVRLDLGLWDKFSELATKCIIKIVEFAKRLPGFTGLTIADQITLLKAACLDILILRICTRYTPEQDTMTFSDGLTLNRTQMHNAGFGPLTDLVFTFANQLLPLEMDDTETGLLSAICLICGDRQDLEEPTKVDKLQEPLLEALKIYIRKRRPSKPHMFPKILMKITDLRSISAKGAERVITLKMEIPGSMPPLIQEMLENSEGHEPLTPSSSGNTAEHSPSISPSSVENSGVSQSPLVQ
As to the kind of experiment: Transcriptional activation of Retinoic acid receptor RAR beta;NA=not active. Also noted: species or system Cercopithecidae. A digest of the protocol: (§1)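 CV-1 cells transiently cotransfected with the receptor construct and a reporter gene, with induced transcription measured. Activity is normalized to all-trans RA. EC50 is the concentration giving 50% of maximal observed response, from a single experiment in triplicate.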

Assay [2] addresses T2, Retinoic acid receptor gamma (Homo sapiens, UniProt P13631).
T2 sequence (P13631 whole entry): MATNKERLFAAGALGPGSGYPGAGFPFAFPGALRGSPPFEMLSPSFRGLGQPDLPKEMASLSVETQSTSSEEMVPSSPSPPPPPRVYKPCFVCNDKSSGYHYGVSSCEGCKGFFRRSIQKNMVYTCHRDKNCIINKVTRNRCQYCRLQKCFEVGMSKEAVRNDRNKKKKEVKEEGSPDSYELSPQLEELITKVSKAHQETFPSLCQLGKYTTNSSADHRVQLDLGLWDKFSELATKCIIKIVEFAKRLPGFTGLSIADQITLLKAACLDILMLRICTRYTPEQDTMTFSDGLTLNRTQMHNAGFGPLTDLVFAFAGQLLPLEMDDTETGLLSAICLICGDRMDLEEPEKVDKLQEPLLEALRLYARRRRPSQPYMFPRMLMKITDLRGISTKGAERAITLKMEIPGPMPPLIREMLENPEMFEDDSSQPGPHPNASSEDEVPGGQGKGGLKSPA
Kind of assay: Transcriptional activation of Retinoic acid receptor RAR gamma;NA=not active. Also on record: species or system Cercopithecidae. A digest of the protocol: as §1

Assay [3] has as its target T3, Retinoic acid receptor RXR-gamma (Homo sapiens, UniProt P48443).
T3 sequence (P48443 whole entry): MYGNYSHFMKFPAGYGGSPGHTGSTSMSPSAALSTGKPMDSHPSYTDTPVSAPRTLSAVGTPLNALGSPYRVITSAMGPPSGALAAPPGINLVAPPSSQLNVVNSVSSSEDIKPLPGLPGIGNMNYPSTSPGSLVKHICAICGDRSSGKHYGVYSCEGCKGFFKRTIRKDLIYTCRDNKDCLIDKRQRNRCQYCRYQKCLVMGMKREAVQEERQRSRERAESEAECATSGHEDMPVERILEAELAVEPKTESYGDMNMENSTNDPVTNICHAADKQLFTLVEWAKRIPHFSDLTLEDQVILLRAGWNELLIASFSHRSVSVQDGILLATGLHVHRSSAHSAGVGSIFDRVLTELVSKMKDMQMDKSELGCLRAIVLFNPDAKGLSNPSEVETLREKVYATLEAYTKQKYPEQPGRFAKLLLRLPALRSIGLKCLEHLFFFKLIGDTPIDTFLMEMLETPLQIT
As to the kind of experiment: Transcriptional activation of Retinoid X receptor RXR gamma. Also on record: species or system Cercopithecidae. A digest of the protocol: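 CV-1 cells transiently cotransfected with the receptor construct and a reporter gene, with induced transcription measured. Activity is normalized to all-trans RA.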

In assay [4] the target is T4, Retinoic acid receptor RXR-gamma (Mus musculus, UniProt P28705).
T4 sequence (P28705 whole entry): T3 sequence (P48443 whole entry) with A13T, Y15F, A31V, S34P, T228S, G230S, M258V, T450S
As to the kind of experiment: Dissociation constant for binding to Retinoid X receptor gamma. A digest of the protocol:
(§2)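 Competitive binding assays against each receptor subtype, with Kd values taken from competition.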

Assay [5] deals with T5, Retinoic acid receptor gamma (Mus musculus, UniProt P18911).
T5 sequence (P18911 whole entry): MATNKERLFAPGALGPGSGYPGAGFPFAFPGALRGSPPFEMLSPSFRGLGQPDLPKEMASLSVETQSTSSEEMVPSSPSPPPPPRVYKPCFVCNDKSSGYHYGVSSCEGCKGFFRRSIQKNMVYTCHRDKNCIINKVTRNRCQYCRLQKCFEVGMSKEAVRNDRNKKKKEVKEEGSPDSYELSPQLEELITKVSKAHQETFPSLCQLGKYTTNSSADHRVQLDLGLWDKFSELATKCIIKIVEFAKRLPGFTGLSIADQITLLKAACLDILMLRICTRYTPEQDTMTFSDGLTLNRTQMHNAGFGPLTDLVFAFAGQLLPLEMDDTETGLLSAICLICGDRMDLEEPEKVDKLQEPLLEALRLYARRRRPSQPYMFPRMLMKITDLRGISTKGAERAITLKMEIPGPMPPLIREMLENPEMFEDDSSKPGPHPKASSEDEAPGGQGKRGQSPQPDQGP
Kind of assay: Dissociation constant for binding to Retinoic acid receptor gamma. A digest of the protocol: as §2

For orientation: pEC50 means the negative decadic logarithm of the EC50, by convention in mol/L. Take `Cc1cc2c(cc1Sc1ccc(C(=O)O)cn1)C(C)(C)CCC2(C)C`: the EC50 entry in assay [1] and in assay [2] was “Not Active” in each case. Besides, the pEC50 in assay [3] was 7.38.

In general, pKd refers to −log10 of the Kd, conventionally taken in molar units. As to `Cc1cc2c(cc1Sc1ncc(C(=O)O)s1)C(C)(C)CCC2(C)C`, the EC50 entry in assay [1] and in assay [2] was “Not Active” each time. Besides, the pKd in assay [4] and in assay [5] was 6.00 throughout. In assay [3], the pEC50 was 5.72.

For `Cc1cc2c(cc1S(=O)(=O)c1ccc(C(=O)O)cc1)C(C)(C)CCC2(C)C`, the EC50 entry in assay [1] and in assay [2] was “Not Active” throughout. Moreover, the pKd in assay [4] is 5.40; in assay [5], 5.00.

As to `Cc1cc2c(cc1Sc1ccc(C(=O)O)cc1)C(C)(C)CCC2(C)C`, in assay [1], the EC50 entry was “Not Active”. The molecule further showed a negative logarithm of the EC50 (pEC50) in assay [3] of 6.55. Moreover, in assay [5], the pKd was 5.00.

As for `CC1(C)CCC(C)(C)c2cc(Sc3ccc(C(=O)O)cc3)ccc21`, the pKd in assay [5] was less than 5.00.

As for `Cc1cc2c(cc1[S+]([O-])c1ccc(C(=O)O)cc1)C(C)(C)CCC2(C)C` (stereo unspecified), the EC50 entry in assay [1] and in assay [2] was “Not Active” in each case. Moreover, the pKd was less than 5.00 in assay [4] and 5.00 in assay [5]. The same molecule gave a pEC50 in assay [3] of 5.80.
